Published values from different studies.
Lines come from different studies, so protocols differ.
CDK5 with p35: Cyclin-dependent kinase 5, with p35 (CDK5, Homo sapiens, UniProt Q00535)
CDK5: Cyclin-dependent kinase 5 (CDK5, Homo sapiens, UniProt Q00535)

| SMILES | target | observed | mode | technique | concentration | measurement | result |
| --- | --- | --- | --- | --- | --- | --- | --- |
| CC(C)(C)c1cc(C=C(C#N)C#N)cc(Br)c1O | CDK5 with p35 | enzyme activity | inhibitor | – | 0.5 µM | remaining activity | 102% |
| Cn1cncc1[C@](O)(COc1ccc(C#N)cc1-c1ccc(OC(F)(F)F)cc1)c1ccc(C#N)cc1 | CDK5 | cell-free assay | – | competition with immobilised ligand | 1 µM | remaining binding | 92% |
| Cc1nn(C)cc1-c1nc2c(N3CCN(Cc4ccc(Cl)cc4)CC3)c(Cl)cnc2[nH]1 | CDK5 | binding | – | competition with immobilised ligand | 1 µM | remaining binding | 76% |
| N#CC1(c2ccccn2)CCN(Cc2cc(C(=O)O)c(=O)n3ccccc23)CC1 | CDK5 | cell-free assay | – | competition with immobilised ligand | 1 µM | remaining binding | 100% |
| Cn1cc(-c2cccc(N3CCc4c(sc5c4CC(C)(C)C5)C3=O)c2CO)cc(Nc2ccncn2)c1=O | CDK5 with p35 | enzyme activity | inhibitor | – | 1 µM | inhibition | 3% |
| Nc1ncc(-c2nc(N3CCOCC3)nc(N3CCOCC3)n2)c(C(F)F)n1 | CDK5 | binding | – | competition with immobilised ligand | 10 µM | remaining binding | 100% |
| Cn1cc(-c2cc(F)cc(N3CCn4c(cc5c4CCCC5)C3=O)c2CO)cc(Nc2ccc(N3CCN(C4COC4)CC3)cn2)c1=O | Cyclin-dependent kinase 5, with p25 (CDK5, Homo sapiens, UniProt Q00535) | enzyme activity | inhibitor | – | 0.1 µM | inhibition | 9% |
| COc1ncccc1-c1cnn2ccc(N3CCN(C(=O)OC(C)C)CC3)nc12 | CDK5 | binding | – | competition with immobilised ligand | 1 µM | remaining binding | 100% |
